Experimental data reported in ChEMBL document CHEMBL4130555, “Heterodimeric Diterpenoids Isolated from Euphorbia ebracteolata Roots and Their Inhibitory Effects on α-Glucosidase” (J Nat Prod, 2017).

How the values were obtained:
[1] = Inhibition of baker's yeast alpha-glucosidase using p-nitrophenyl-alpha-D-glucopyranoside as substrate preincubated for 0.5 hrs followed by substrate addition measured for 0.5 hrs; set-up: species or system Saccharomyces cerevisiae
Summary of the method: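 Enzyme activity measured with p-NPG as substrate, acarbose run alongside as positive control; procedure follows a previously published protocol.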

[2] = Non-competitive inhibition of baker's yeast alpha-glucosidase using p-nitrophenyl alpha-D-glucopyranoside as substrate preincubated for 0.5 hrs followed by substrate addition measured for 0.5 hrs by Lineweaver-Burk plot analysis; set-up: species or system Saccharomyces cerevisiae
[3] = Inhibition of acetyltransferase activity of Mycobacterium tuberculosis H37Rv GlmU expressed in Escherichia coli BL21(DE3) using acetylcoA as substrate after 30 mins
[4] = tested on: HCT-8; assay: Cytotoxicity against human HCT8 cells by MTT assay; format: functional, cell-based
[5] = tested on: A549; assay: Cytotoxicity against human A549 cells by MTT assay; format: functional, cell-based
[6] = tested on: A2780; assay: Cytotoxicity against human A2780 cells by MTT assay; format: functional, cell-based
[7] = tested on: BGC-823; assay: Cytotoxicity against human BGC823 cells by MTT assay; format: functional, cell-based
[8] = tested on: Bel-7402; assay: Cytotoxicity against human Bel7402 cells by MTT assay; format: functional, cell-based

| Structure (SMILES) | IC50 [1] | Ki [2] | IC50 [3] | IC50 [4] | IC50 [5] | IC50 [6] | IC50 [7] | IC50 [8] |
| --- | --- | --- | --- | --- | --- | --- | --- | --- |
| C=C[C@@]1(C)CC[C@]2(C)c3cc(O[C@@]45OC(=O)C(C)=C4[C@H]4O[C@]46CC[C@@H]4C(C)(C)CCC[C@@]4(C)[C@@H]6[C@H]5O)c(O)c(C)c3CC[C@H]2C1 | 7.94 µM | 10.8 µM | > 100 µM | > 100 µM | > 100 µM | > 100 µM | > 100 µM | > 100 µM |
| C[C@H]1O[C@H](O[C@H]2[C@H](O)[C@@H](O)[C@@H](O[C@H]3[C@H](O)[C@@H](O)C(O)O[C@@H]3CO)O[C@@H]2CO)[C@H](O)[C@@H](O)[C@@H]1N[C@H]1C=C(CO)[C@@H](O)[C@H](O)[C@H]1O (stereo partly specified) [ACARBOSE] | 579 µM |  |  |  |  |  |  |  |
| C=C[C@@]1(C)CC[C@]2(C)c3cc4c(c(C)c3CC[C@H]2C1)O[C@@H]1C2=C(C)C(=O)O[C@@]2(O4)[C@H](O)[C@H]2[C@]3(C)CCCC(C)(C)[C@H]3CC[C@@]12O | 50.4 µM |  | 41.9 µM | > 100 µM | > 100 µM | > 100 µM | > 100 µM | > 100 µM |
